In brackets after ≈: the same amount, converted by molar mass.
What was measured:
[1] = target: Acetylcholinesterase (Homo sapiens) (UniProt P22303)
[2] = tested on: Escherichia coli; assay: Antimicrobial activity against Escherichia coli; assay type: functional
[3] = tested on: Klebsiella pneumoniae; assay: Antimicrobial activity against Klebsiella pneumoniae; assay type: functional
[4] = tested on: Staphylococcus aureus; assay: Antimicrobial activity against Staphylococcus aureus; assay type: functional
In short: (§1)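 Antibacterial MIC determination in µg/mL against a bacterial panel that includes Streptococcus pyogenes, with gentamicin as positive control; otherwise run by a literature procedure.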

[5] = tested on: Staphylococcus aureus; assay: Antimicrobial activity against methicillin-resistant Staphylococcus aureus; assay type: functional
In short: as §1

[6] = tested on: Streptococcus pyogenes; assay: Antimicrobial activity against Streptococcus pyogenes; assay type: functional
In short: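 Antibacterial test read as MIC (µg/mL), following a previously published procedure, with gentamicin run as positive control.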

[7] = tested on: Candida albicans; assay: Antimicrobial activity against Candida albicans; assay type: functional
In short: (§2)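 Antifungal test read as MIC (µg/mL), following a previously published procedure, with amphotericin B run as positive control.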

[8] = tested on: Cryptococcus neoformans; assay: Antimicrobial activity against Cryptococcus neoformans; assay type: functional
In short: as §2

Acetylcholinesterase (Homo sapiens), sequence (P22303 whole entry): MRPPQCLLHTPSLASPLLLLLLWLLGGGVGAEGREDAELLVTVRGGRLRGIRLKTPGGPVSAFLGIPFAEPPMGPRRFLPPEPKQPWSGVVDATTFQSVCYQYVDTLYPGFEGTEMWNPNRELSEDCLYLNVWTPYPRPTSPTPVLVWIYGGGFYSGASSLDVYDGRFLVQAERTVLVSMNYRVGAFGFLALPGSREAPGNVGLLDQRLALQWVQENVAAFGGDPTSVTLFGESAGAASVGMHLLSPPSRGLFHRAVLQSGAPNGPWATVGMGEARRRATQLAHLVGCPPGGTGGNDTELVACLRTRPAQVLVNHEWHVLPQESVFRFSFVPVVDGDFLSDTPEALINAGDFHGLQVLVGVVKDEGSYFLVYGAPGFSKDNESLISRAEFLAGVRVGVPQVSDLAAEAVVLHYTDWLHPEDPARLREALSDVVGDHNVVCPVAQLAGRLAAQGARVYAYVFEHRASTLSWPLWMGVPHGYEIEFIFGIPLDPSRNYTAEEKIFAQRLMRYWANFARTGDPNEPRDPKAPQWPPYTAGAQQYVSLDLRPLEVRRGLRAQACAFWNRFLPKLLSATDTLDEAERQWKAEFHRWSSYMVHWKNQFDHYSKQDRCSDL

| Compound | MIC [1] [ng] | MIC [2] [µg/mL] | MIC [3] [µg/mL] | MIC [4] [µg/mL] | MIC [5] [µg/mL] | MIC [6] [µg/mL] | MIC [7] [µg/mL] | MIC [8] [µg/mL] |
| --- | --- | --- | --- | --- | --- | --- | --- | --- |
| CC/C=C/C12C3CC4C5[C@@H](C)/C(=C6/OC(=O)C(C)=C6OC)O[C@]5(O3)C1CCN42 (some centres undefined) | 5 | – | – | – | – | – | – | – |
| CC[C@H](O)[C@@H]1CC[C@@H]2O[C@@]34CCC[N+]1([O-])[C@@H]2[C@H]3[C@H](C)/C(=C1/OC(=O)C(C)=C1OC)O4 (some centres undefined) | 100 | – | – | – | – | – | – | – |
| C[C@@H]1[C@H](O)[C@@H](C)/C=C/C=C/C=C/C=C/C=C/C=C/C=C/[C@H](O[C@@H]2O[C@H](C)[C@@H](O)[C@H](N)[C@@H]2O)C[C@@H]2O[C@](O)(C[C@@H](O)C[C@@H](O)[C@H](O)CC[C@@H](O)C[C@@H](O)CC(=O)O[C@H]1C)C[C@H](O)[C@H]2C(=O)O [AMPHOTERICIN B] | – | 250 (≈ 271 µM) | 250 (≈ 271 µM) | 250 (≈ 271 µM) | 250 (≈ 271 µM) | 250 (≈ 271 µM) | 250 (≈ 271 µM) | 250 (≈ 271 µM) |
| COc1cc(-c2cc3c(O)cccc3o2)c(C)c(O)c1C [STEMOFURAN E] | – | 250 (≈ 879 µM) | 250 (≈ 879 µM) | 250 (≈ 879 µM) | 250 (≈ 879 µM) | 250 (≈ 879 µM) | 250 (≈ 879 µM) | 250 (≈ 879 µM) |
| COc1c(C)c(O)c(C)c(-c2cc3c(O)cccc3o2)c1C [STEMOFURAN F] | – | 250 (≈ 838 µM) | 250 (≈ 838 µM) | 250 (≈ 838 µM) | 250 (≈ 838 µM) | 250 (≈ 838 µM) | 250 (≈ 838 µM) | 250 (≈ 838 µM) |
| COc1cc(-c2cc3c(O)cccc3o2)c(C)c(OC)c1C [STEMOFURAN J] | – | 250 (≈ 838 µM) | 250 (≈ 838 µM) | 250 (≈ 838 µM) | 250 (≈ 838 µM) | 250 (≈ 838 µM) | 250 (≈ 838 µM) | 250 (≈ 838 µM) |
| COc1c(C)c(O)c(C)c(-c2cc3ccccc3o2)c1C [STEMOFURAN K] | – | 250 (≈ 885 µM) | 250 (≈ 885 µM) | 250 (≈ 885 µM) | 250 (≈ 885 µM) | 250 (≈ 885 µM) | 250 (≈ 885 µM) | 250 (≈ 885 µM) |
| GENTAMICIN | – | 250 | 250 | 250 | 250 | 250 | 250 | 250 |

Reference: ChEMBL document CHEMBL1641399, “Phytochemical investigations of Stemona curtisii and synthetic studies on stemocurtisine alkaloids” (2010)
